Assay results: ChEMBL document CHEMBL1131019, “Minimal-size, constrained corticotropin-releasing factor agonists with i-(i+3) Glu-Lys and Lys-Glu bridges” (1998)
Several values for one entry are separate records, joined by “and”; a condition that tells them apart may be missing. Identical values can stand only once. Square brackets hold non-standard residues; d marks the D form. Peptide text beside a SMILES is read from it. Nle = CCCC[C@H](N)C(=O)O

Organism: Rattus norvegicus
Assay: In vitro for agonist activity by measuring release of ACTH by rat pituitary cells in culture relative to human Corticotropin-Releasing factor (CRF)
Assay type: functional, Pituitary gland cell
In short: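 Male Sprague–Dawley rat anterior pituitary cells, collagenase-dissociated, plated at 0.16 × 10⁶ cells/well in 2% FBS medium. After 3 days, washed into 0.1% BSA medium, preincubated 1 h, washed again, then exposed to peptide for 3 h. Medium ACTH measured by radioimmunoassay.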
In the case of CCCC[C@H](NC(=O)[C@H](CCC(=O)O)NC(=O)[C@H](CC(C)C)NC(=O)[C@H](CCCC)NC(=O)[C@H](CCC(=O)O)NC(=O)[C@H](CCCN=C(N)N)NC(=O)[C@H](CC(C)C)NC(=O)[C@H](CC(C)C)NC(=O)[C@H](Cc1c[nH]cn1)NC(=O)[C@@H](Cc1ccccc1)NC(=O)[C@@H](NC(=O)[C@H](CC(C)C)NC(=O)[C@H](CC(=O)O)NC(=O)[C@H](CC(C)C)NC(=O)[C@H](CO)NC(=O)[C@@H](NC(=O)[C@@H]1CCCN1C(=O)[C@@H]1CCCN1C(C)=O)[C@@H](C)CC)[C@@H](C)O)C(=O)N[C@@H](C)C(=O)N[C@@H](CCCCN)C(=O)N[C@@H](C)C(=O)N[C@@H](CCC(=O)O)C(=O)N[C@@H](CCC(N)=O)C(=O)N[C@@H](CCC(=O)O)C(=O)N[C@@H](C)C(=O)N[C@@H](CCC(=O)O)C(=O)N[C@@H](CCC(N)=O)C(=O)N[C@@H](C)C(=O)N[C@@H](C)C(=O)N[C@@H](CC(C)C)C(=O)N[C@@H](CC(N)=O)C(=O)N[C@@H](CCCN=C(N)N)C(=O)N[C@@H](CC(C)C)C(=O)N[C@@H](CC(C)C)C(=O)N[C@@H](CC(C)C)C(=O)N[C@@H](CCC(=O)O)C(=O)N[C@@H](CCC(=O)O)C(=O)N[C@@H](C)C(N)=O, the Potency is reported as 1.3.
CCCC[C@H](NC(=O)[C@H](CCC(=O)O)NC(=O)[C@@H](NC(=O)[C@H](CCCC)NC(=O)[C@H](CC(N)=O)NC(=O)[C@H](CCCN=C(N)N)NC(=O)[C@H](CC(C)C)NC(=O)[C@H](CC(C)C)NC(=O)[C@H](Cc1c[nH]cn1)NC(=O)[C@@H](Cc1ccccc1)NC(=O)[C@@H](NC(=O)[C@H](CC(C)C)NC(=O)[C@H](CC(=O)O)NC(=O)[C@@H](NC(=O)[C@H](CO)NC(=O)[C@@H](NC(=O)[C@@H]1CCCN1C(=O)[C@@H]1CCCN1C(=O)[C@H](CC(=O)O)NC(=O)[C@H](CC(=O)O)NC(=O)[C@@H](N)CC(N)=O)[C@@H](C)CC)[C@@H](C)CC)[C@@H](C)O)[C@@H](C)CC)C(=O)N[C@@H](C)C(=O)N[C@@H](CCCN=C(N)N)C(=O)N[C@H](C(=O)N[C@@H](CCC(=O)O)C(=O)N[C@@H](CC(N)=O)C(=O)N[C@@H](CCC(=O)OC)C(=O)N[C@@H](CCCN=C(N)N)C(=O)N[C@@H](CCC(=O)O)C(=O)N1C(=O)CNC(=O)[C@H](C)NC(=O)[C@@H](N)CCC(=O)NCCCC[C@H]1C(=O)N[C@@H](CC(N)=O)C(=O)N[C@@H](CCCN=C(N)N)C(=O)N[C@@H](CCCCN)C(=O)N[C@@H](Cc1ccc(O)cc1)C(=O)N[C@@H](CC(C)C)C(=O)N[C@@H](CC(=O)O)C(=O)N[C@@H](CCC(=O)O)C(=O)N[C@H](C(N)=O)C(C)C)[C@@H](C)CC was tested, and the Potency was 2.9.
Work on CC[C@H](C)[C@H](NC(=O)[C@H](CO)NC(=O)[C@H](CC(C)C)NC(=O)[C@H](CO)NC(=O)[C@H]1CCCN1C(=O)[C@H](CC(N)=O)NC(=O)[C@@H](N)CC(=O)O)C(=O)N[C@@H](CC(=O)O)C(=O)N[C@@H](CC(C)C)C(=O)N[C@H](C(=O)N[C@@H](Cc1ccccc1)C(=O)N[C@@H](Cc1c[nH]cn1)C(=O)N[C@@H](CC(C)C)C(=O)N[C@@H](CC(C)C)C(=O)N[C@@H](CCCN=C(N)N)C(=O)N[C@H](C(=O)N[C@@H](CC(C)C)C(=O)N[C@@H](CC(C)C)C(=O)N[C@@H](CCC(=O)O)C(=O)N[C@@H](CC(C)C)C(=O)N[C@@H](C)C(=O)N[C@@H](CCCN=C(N)N)C(=O)N[C@H](C(=O)N[C@@H](CCC(N)=O)C(=O)N[C@@H](CO)C(=O)N[C@@H](CCC(N)=O)C(=O)N[C@@H](CCCN=C(N)N)C(=O)N[C@@H](CCC(=O)O)C(=O)N[C@@H](CCCN=C(N)N)C(=O)N[C@@H](C)C(=O)N[C@@H](CCC(=O)O)C(=O)N[C@@H](CCC(N)=O)C(=O)N[C@@H](CC(N)=O)C(=O)N[C@@H](CCCN=C(N)N)C(=O)N[C@H](C(=O)N[C@H](C(=O)N[C@@H](Cc1ccccc1)C(=O)N[C@@H](CC(=O)O)C(=O)N[C@@H](CO)C(=O)N[C@H](C(N)=O)C(C)C)[C@@H](C)CC)[C@@H](C)CC)[C@@H](C)O)[C@@H](C)O)[C@@H](C)O (stereo in doubt; 37) yielded a Potency of 2.9.
Work on CCCC[C@H](NC(=O)[C@H](CCC(=O)O)NC(=O)[C@H](CC(C)C)NC(=O)[C@H](CCCC)NC(=O)[C@H](CCC(=O)O)NC(=O)[C@H](CCCN=C(N)N)NC(=O)[C@H](CC(C)C)NC(=O)[C@H](CC(C)C)NC(=O)[C@H](Cc1c[nH]cn1)NC(=O)[C@@H](Cc1ccccc1)NC(=O)[C@@H](NC(=O)[C@H](CC(C)C)NC(=O)[C@H](CC(=O)O)NC(=O)[C@H](CC(C)C)NC(=O)[C@H](CO)NC(=O)[C@@H](NC(=O)[C@@H]1CCCN1C(=O)[C@@H]1CCCN1C(C)=O)[C@@H](C)CC)[C@@H](C)O)C(=O)N[C@@H](C)C(=O)N[C@@H](CCCCN)C(=O)N[C@@H](C)C(=O)N[C@@H](CCC(=O)O)C(=O)N[C@@H](CCC(N)=O)C(=O)N[C@@H](CCC(=O)O)C(=O)N[C@@H](C)C(=O)N[C@@H](CCC(=O)O)C(=O)N1C(=O)[C@H](C)NC(=O)[C@H](C)NC(=O)[C@@H](N)CCC(=O)NCCCC[C@H]1C(=O)N[C@@H](CC(N)=O)C(=O)N[C@@H](CCCN=C(N)N)C(=O)N[C@@H](CC(C)C)C(=O)N[C@@H](CC(C)C)C(=O)N[C@@H](CC(C)C)C(=O)N[C@@H](CCC(=O)O)C(=O)N[C@@H](CCC(=O)O)C(=O)N[C@@H](C)C(N)=O yielded a Potency of 7.5.
For CC[C@H](C)[C@H](NC(=O)[C@H](CO)NC(=O)[C@H](CC(C)C)NC(=O)[C@H](CO)NC(=O)[C@@H]1CCCN1C(C)=O)C(=O)N[C@@H](CC(=O)O)C(=O)N[C@@H](CC(C)C)C(=O)N[C@H](C(=O)N[C@H](Cc1ccccc1)C(=O)N[C@@H](Cc1c[nH]cn1)C(=O)N[C@@H](CC(C)C)C(=O)N[C@@H](CC(C)C)C(=O)N[C@@H](CCCN=C(N)N)C(=O)N[C@H](C(=O)N[C@@H](CC(C)C)C(=O)N[C@@H](CC(C)C)C(=O)N[C@@H](CCC(=O)O)C(=O)N[C@@H](CC(C)C)C(=O)N[C@@H](C)C(=O)N[C@@H](CCCN=C(N)N)C(=O)N[C@H](C(=O)N[C@@H](CCC(N)=O)C(=O)N[C@@H](CO)C(=O)N[C@@H](CCC(N)=O)C(=O)N[C@@H](CCCN=C(N)N)C(=O)N[C@@H](CCC(=O)O)C(=O)N1C(=O)[C@H](CCC(=O)O)NC(=O)[C@H](C)NC(=O)[C@@H](N)CCC(=O)NCCCC[C@H]1C(=O)N[C@@H](CC(N)=O)C(=O)N[C@@H](CCCN=C(N)N)C(=O)N[C@H](C(=O)N[C@H](C(=O)N[C@@H](Cc1ccccc1)C(=O)N[C@@H](CC(=O)O)C(=O)N[C@@H](CO)C(=O)N[C@H](C(N)=O)C(C)C)[C@@H](C)CC)[C@@H](C)CC)[C@@H](C)O)[C@@H](C)O)[C@@H](C)O, the Potency was 3.8.
For CCCC[C@H](NC(=O)[C@H](CCCN=C(N)N)NC(=O)[C@H](CC(C)C)NC(=O)[C@H](CC(C)C)NC(=O)[C@H](CCC(=O)O)NC(=O)[C@H](CC(C)C)NC(=O)[C@H](CC(C)C)NC(=O)[C@H](CC(C)C)NC(=O)[C@H](CC(=O)O)NC(=O)[C@@H](NC(=O)[C@H](CO)NC(=O)[C@@H](NC(=O)[C@@H]1CCCN1C(=O)[C@@H]1CCCN1C(=O)CNC(=O)[C@H](CCC(=O)O)NC(=O)[C@@H]1CCCN1)[C@@H](C)CC)[C@@H](C)CC)C(=O)N[C@@H](CCCC)C(=O)N[C@H](C(=O)N[C@@H](CCC(=O)O)C(=O)N[C@H](C(=O)N[C@@H](CCC(=O)O)C(=O)N[C@@H](CCCCN)C(=O)N[C@@H](CCC(N)=O)C(=O)N[C@@H](CCC(=O)O)C(=O)N[C@@H](CCCCN)C(=O)N[C@@H](CCC(=O)O)C(=O)N[C@@H](CCCCN)C(=O)N[C@H](CCC(=O)O)C(=O)N[C@H](CCC(N)=O)C(=O)N[C@H](C)C(=O)N[C@H](CCCCN)C(=O)N[C@H](CC(N)=O)C(=O)N[C@H](CC(N)=O)C(=O)N[C@H](CCCN=C(N)N)C(=O)N[C@H](CC(C)C)C(=O)N[C@H](CC(C)C)C(=O)N[C@H](CC(C)C)C(=O)N[C@H](CC(=O)O)C(=O)N[C@@H](C(=O)N[C@@H](C(N)=O)[C@H](C)CC)[C@H](C)O)[C@@H](C)CC)[C@@H](C)CC, the Potency was 0.53 and 0.54.
CC[C@H](C)[C@H](NC(=O)[C@H](CO)NC(=O)[C@H](CC(C)C)NC(=O)[C@H](CO)NC(=O)[C@H]1CCCN1C(=O)[C@H](CC(N)=O)NC(=O)[C@@H](N)CC(=O)O)C(=O)N[C@@H](CC(=O)O)C(=O)N[C@@H](CC(C)C)C(=O)N[C@H](C(=O)N[C@@H](Cc1ccccc1)C(=O)N[C@@H](Cc1c[nH]cn1)C(=O)N[C@@H](CC(C)C)C(=O)N[C@@H](CC(C)C)C(=O)N[C@@H](CCCN=C(N)N)C(=O)N[C@H](C(=O)N[C@@H](CC(C)C)C(=O)N[C@@H](CC(C)C)C(=O)N[C@@H](CCC(=O)O)C(=O)N[C@@H](CC(C)C)C(=O)N[C@@H](C)C(=O)N[C@@H](CCCN=C(N)N)C(=O)N[C@H](C(=O)N[C@@H](CCC(N)=O)C(=O)N[C@@H](CO)C(=O)N[C@@H](CCC(N)=O)C(=O)N[C@@H](CCCN=C(N)N)C(=O)N[C@@H](CCC(=O)O)C(=O)N[C@@H](CCCN=C(N)N)C(=O)N[C@@H](C)C(=O)N[C@@H](CCC(=O)O)C(=O)N[C@@H](CCC(N)=O)C(=O)N[C@@H](CC(N)=O)C(=O)N[C@@H](CCCN=C(N)N)C(=O)N[C@H](C(=O)N[C@H](C(=O)N[C@@H](Cc1ccccc1)C(=O)N[C@@H](CC(=O)O)C(=O)N[C@@H](CO)C(=O)N[C@H](C(N)=O)C(C)C)[C@@H](C)CC)[C@@H](C)CC)[C@@H](C)O)[C@@H](C)O)[C@@H](C)O (stereo in doubt; 36) gave a Potency of 3.1.
CCCC[C@H](NC(=O)[C@H](CCC(=O)O)NC(=O)[C@H](CC(C)C)NC(=O)[C@H](CCCC)NC(=O)[C@H](CCC(=O)O)NC(=O)[C@H](CCCN=C(N)N)NC(=O)[C@H](CC(C)C)NC(=O)[C@H](CC(C)C)NC(=O)[C@H](Cc1c[nH]cn1)NC(=O)[C@H](Cc1ccccc1)NC(=O)[C@@H](NC(=O)[C@H](CC(C)C)NC(=O)[C@H](CC(=O)O)NC(=O)[C@H](CC(C)C)NC(C)=O)[C@@H](C)O)C(=O)N[C@@H](C)C(=O)N[C@@H](CCCCN)C(=O)N[C@@H](C)C(=O)N[C@@H](CCC(=O)O)C(=O)N[C@@H](CCC(N)=O)C(=O)N[C@@H](CCC(=O)O)C(=O)N[C@@H](C)C(=O)N[C@@H](CCC(=O)O)C(=O)N[C@@H](CCC(N)=O)C(=O)N[C@@H](C)C(=O)N[C@@H](C)C(=O)N[C@@H](CC(C)C)C(=O)N[C@@H](CC(N)=O)C(=O)N[C@@H](CCCN=C(N)N)C(=O)N[C@@H](CC(C)C)C(=O)N[C@@H](CC(C)C)C(=O)N[C@@H](CC(C)C)C(=O)N[C@@H](CCC(=O)O)C(=O)N[C@@H](CCC(=O)O)C(=O)N[C@@H](C)C(N)=O (Ac-LDLTFHLLRE[Nle]LE[Nle]AKAEQEAEQAALNRLLLEEA-NH2) was tested, and the Potency was 0.004.
